Screens: PubChem BioAssay, The Scripps Research Institute Molecular Screening Center
ABHD4 inh – ABHD4 inhibitors, primary screen, biochemical, fluorescence polarization, mouse; inhibition, % at 8.92 µM; actives 0.54% (n = 370,000); AID 720543, 2013; (Lyso)-N-acylphosphatidylethanolamine lipase (Mus musculus), Q8VD66; purified mABHD4, FP-Rh probe fluorescence polarization;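 active means inhibition exceeding the mean over every tested compound plus 3 SD, cut at about 30% in these data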;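 further: 0% = plate median of compound wells and 100% = S159A mutant with DMSO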
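System: mouse ABHD4 enzyme, wild type / Medium: HEPES pH 7.0, NaCl, Pluronic buffer / Reagent: FP-Rh activity-based fluorescent probe / Control set: S159A mutant high control, sample median low control / Detection: fluorescence polarization with parallel and perpendicular emission, 525/598 nm / Schedule: 45 min + 60 min at 25 °C / Compound dosing: 8.92 µM, single dose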
PRMT1 FP inh – PRMT1 methyltransferase inhibitors, primary screen, biochemical, fluorescence polarization; Protein arginine N-methyltransferase 1 (Homo sapiens), Q99873; recombinant PRMT1, activity-based probe fluorescence polarization; inhibition, % at 2.79 µM; actives 1.3% (n = 370,000);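 active means inhibition above about 21% made by adding two undisclosed values, limit read from the data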
SIAE primary – human SIAE inhibitors, primary screen, biochemical, fluorescence polarization, FP-Rh probe, 1536-well HTS; Sialate O-acetylesterase (Homo sapiens), Q9HAT2; SIAE FP-Rh probe binding; inhibition, % at 9.66 µM; actives 0.69% (n = 370,000); AID 1053197, 2014;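 active means inhibition above a cutoff: mean of compounds within the control limits plus 3 SD of those, cut at about 17% in these data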;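 further: 0% = plate median of compound wells and 100% = probe without SIAE protein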
TCR CD3 inh – inhibitors of human TCR-CD3 interaction, primary screen, biochemical, fluorescence, TAMRA-labeled TCR probe. T-cell receptor (TCR). inhibition, % at 9.4 µM. actives 0.37% (n = 360,000). AID 651800, 2012; in the data active means inhibition above about 19%;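 further: recombinant mutant TCR 2C K166C tagged with TAMRA read by polarization; 0% = receptor in buffer alone and 100% = receptor with positive control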
HTRA1 inh – HTRA1 serine protease inhibitors, primary screen, biochemical, fluorescence polarization, HTS; Q92743; recombinant HTRA1, FP-rhodamine activity-based probe; inhibition, % at 5.96 µM; actives 0.5% (n = 340,000); in the data active means inhibition above about 36%;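 further: 0% = enzyme with DMSO and 100% = wells lacking enzyme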
Target sequence (Q92743 whole entry, looked up): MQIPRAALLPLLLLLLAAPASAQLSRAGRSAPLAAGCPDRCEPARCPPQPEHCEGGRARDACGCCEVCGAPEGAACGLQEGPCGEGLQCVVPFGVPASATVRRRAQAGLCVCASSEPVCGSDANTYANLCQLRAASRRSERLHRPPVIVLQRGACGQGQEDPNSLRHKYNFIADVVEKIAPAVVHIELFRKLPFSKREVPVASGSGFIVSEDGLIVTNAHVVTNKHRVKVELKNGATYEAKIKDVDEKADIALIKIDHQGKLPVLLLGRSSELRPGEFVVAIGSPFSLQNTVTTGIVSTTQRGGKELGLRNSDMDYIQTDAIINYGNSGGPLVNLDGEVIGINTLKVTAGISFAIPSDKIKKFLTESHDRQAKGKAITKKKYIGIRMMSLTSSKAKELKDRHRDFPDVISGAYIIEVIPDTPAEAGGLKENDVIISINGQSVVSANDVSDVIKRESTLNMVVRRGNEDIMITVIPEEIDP
PAD4 inh – human PAD4 inhibitors, primary screen, biochemical, fluorescence polarization, 1536-well format. Protein-arginine deiminase type-4 (Homo sapiens), Q9UM07. recombinant PAD4, RCA probe fluorescence polarization. inhibition, % at 6.36 µM. actives 0.41% (n = 330,000). AID 485272, 2010;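 active means percent inhibition above a cutoff equal to the mean of all tested compounds plus 3 SD, cut at about 15% in these data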;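 further: 0% = PAD4 with RCA probe and DMSO and 100% = probe without PAD4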
SIAE inh conf – human SIAE inhibitors, retest, confirmation, biochemical, fluorescence polarization, FP-Rh probe, triplicate. shares compounds with SIAE primary. SIAE FP-Rh activity-based probe. inhibition, % at 9.66 µM. actives 13% (n = 2,300). AID 1117263, 2014;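 active means mean inhibition of the replicates above the hit cutoff set in the primary screen, cut at about 17% in these data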;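 further: 0% = SIAE with DMSO and probe and 100% = probe without SIAE; inhibitors lower polarization as more probe stays unbound to SIAE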
An asterisk follows results filed as active; . = not tested or not shown. Only some compounds are listed: those with a hit (about 2.9% of all), similar ones and a draw of the others.

SMILES	ABHD4 inh	PRMT1 FP inh	SIAE primary	TCR CD3 inh	HTRA1 inh	PAD4 inh	SIAE inh conf
Cc1noc(C)c1COC(=O)c1csc2c1CCC(C)C2 (centres undefined)	1	-5	20*	8	-10	-2	0
COc1ccccc1N1C(=O)CC(N(O)c2ccccc2)C1=O (centres undefined)	1	0	10	4	3	5	.
CCOC(=O)c1c2c3c(cccc3n(C)c1=O)C(=O)c1ccccc1-2	10	3	1	15	23	9	.
O=C(NCc1ccccc1)[C@H]1CCCN1C(=O)[C@H]1CCCN1C(=O)c1ccc(F)c(F)c1	-1	-3	18*	7	.	.	-1
CC(C)C[C@H]1COc2cccc(F)c2S(=O)(=O)N1Cc1cn(Cc2ccc(C(F)(F)F)cc2)nn1	2	0	-7	.	.	.	.
Cc1cc(=O)[nH]c(SCC(=O)c2ccc(O)c(O)c2)n1	17	8	17	6	6	7	.
NS(=O)(=O)c1ccc(N/N=C/C=C/c2ccccc2[N+](=O)[O-])cc1	3	-2	24*	1	8	-2	0
CCC1(c2ccc(F)cc2)NC(=O)N(CC(=O)N(C)C2CCS(=O)(=O)C2)C1=O (centres undefined)	-1	3	21*	-3	7	0	-2
CC(=O)CC[C@H]1CC[C@]2(CCCN(Cc3nccn3C)C2)O1	1	4	7	.	.	.	.
COC(=O)c1ccc2nc(-c3ccccc3)c(Cc3ccccc3)n2c1	0	2	2	12	.	.	.
CCCCN1CCN(C(=O)c2cn(C(C)c3ccccc3)nn2)CC1 (centres undefined)	-1	-5	-3	.	.	.	.
COc1ccc(CC2CCN(c3ncnc4sccc34)CC2)cc1	-3	2	1	.	.	.	.
O=C(CS(=O)(=O)c1ccccc1)CS(=O)(=O)c1ccccc1	2	-2	-2	7	.	.	.
COc1ccc2oc(=O)c(-c3csc(Nc4cccc(O)c4)n3)cc2c1	11	-1	39*	1	-7	-5	-5
COc1cc(/C=N/NC(=O)c2ccc(COc3cc(C)ccc3C(C)C)cc2)cc(OC)c1O	-2	0	22*	2	-9	1	5
COc1ccc(Nc2nc(C)nc3c2nnn3Cc2ccccc2)cc1OC	-4	-3	17*	-5	-6	-1	-4
COc1ccc(OC)c(S(=O)(=O)N(CCc2ccc(OC)c(OC)c2)Cc2cccs2)c1	-8	0	-6	.	.	.	.
COc1cc2ccccc2cc1C(=O)N1CCN(c2ccccn2)CC1	3	-3	4	6	-10	-2	.
COC(=O)C1CN(Cc2ccc(OC)cc2)CCS(=O)(=O)N1Cc1ccc(C(F)(F)F)cc1 (centres undefined)	-11	0	2	.	.	.	.
COc1ccc([C@H]2OC(=O)C[C@H]2C(=O)N2CCCCC2)cc1OC	1	7	2	.	.	.	.
O=[N+]([O-])c1cccc(CN2CCN(c3cccc4[nH]ccc34)CC2)c1	3	0	20*	1	2	0	-2
O=C(CSc1nnc(-c2ccccc2)o1)NC1CCCC1	2	2	-2	-4	-7	-8	.
NC(=O)COC(=O)c1c2c(nc3ccccc13)CCCCC2	-6	1	17*	-2	2	-1	3
CCOC(=O)C(NC(=O)CC)(N1CCc2ccccc2C1)C(F)(F)F (centres undefined)	5	-2	20*	-3	0	1	3
CCN(CC)S(=O)(=O)c1cc(Br)ccc1OC	-5	0	18*	-5	7	-11	1
SMILES	ABHD4 inh	PRMT1 FP inh	SIAE primary	TCR CD3 inh	HTRA1 inh	PAD4 inh	SIAE inh conf
CC(C#N)(NC(=O)CN1CCN(S(=O)(=O)c2cccc(F)c2)CC1)C1CC1 (centres undefined)	3	-1	-10	6	3	.	.
Cc1ccc(-c2nc(Nc3ccc(O)cc3)c3ccccc3n2)cc1	6	0	17*	-1	10	-7	-22
Cc1ccc(-c2nc3ncccn3c2NC(=O)Nc2ccc(F)cc2)cc1	-6	-2	11	.	.	.	.
O=[N+]([O-])c1ccc(/C=N/Nc2ccnc3cc(Cl)ccc23)o1	17	7	20*	-33	22	-11	5
CC(C)(C)OC(=O)N1CCN(C(=O)Nc2ccc3c(c2)OCCO3)CC1	-2	-3	18*	-5	2	-1	1
O=C(CSc1nnc(-c2ccco2)o1)NC1CCCCCC1	5	0	18*	5	-3	-1	-1
COc1ccc(CCC[C@H](CCC(=O)N(c2ccccc2)c2ccccc2)CCc2ccccc2)cc1	-9	-2	7	.	.	.	.
Cn1ccc2c(/C=C/c3ccc(F)cc3)cc3c(c21)C1CCC3O1 (centres undefined)	17	1	-3	3	.	.	.
Cc1ccc2[nH]c(C(=O)O)c(-c3ccccc3)c2c1	3	2	6	2	-2	5	.
c1cc2c3c(cccc3c1)NC(c1ccc3c(c1)OCO3)N2	5	2	28*	-2	0	-6	8
CC1(c2ccccc2)NC(=O)N(CC(=O)Nc2ccc(N3CCOCC3)cc2)C1=O (centres undefined)	-2	-1	19*	2	4	1	5
O=C(CC[C@H]1O[C@@H](n2cnc3c(NC(=O)c4ccccc4)ncnc32)[C@H](O)[C@@H]1O)NCC(F)(F)F	1	5	-1	-8	.	.	.
COC(=O)[C@@H](C)NC(=O)C(Cc1ccc2c(c1)OCO2)NC(C)=O (some centres undefined)	2	1	4	.	.	.	.
N#CCCN(C(=O)COC(=O)CNS(=O)(=O)c1ccc2ccccc2c1)c1ccccc1	2	3	23*	-5	0	-2	4
COc1ccc(COCC(O)CN2CCc3ccccc3C2)cc1OC (centres undefined)	6	-2	20*	5	0	-1	-2
O=C(CCCSc1ccccc1)Nc1nc(-c2ccccn2)cs1	-4	7	-8	8	-8	0	.
O=C1[C@@H]2Cc3c([nH]c4ccccc34)CN2C(=O)CN1CCCO	0	0	18*	-2	-6	-2	4
